Values after ≈ are worked out from the molar mass of the structure shown. *1 amine or outer side, *2 acyl side, *3 side chain or, on linkers, in order; H or OH if unused. Where a SMILES comes first, the peptide text is derived from it. Bridges are numbered along the chain shown (N, C = ends). [ ]: non-standard residue; d: D form. The star is where a group is joined. X2 = C[C@H](Oc1ccc([C@H](N[*:1])C(=O)[*:2])cc1)[C@@]1(/C=C/C(=O)[*:3])CO1; X1 = CC(C)[C@H](O)[C@H](C)C(=O)*; aIle = CC[C@@H](C)[C@H](N)C(=O)O; dNMeF = CN[C@H](Cc1ccccc1)C(=O)O; aThr = C[C@H](O)[C@H](N)C(=O)O
Legend:
E. coli strain D21f2tolC [1] = assay: Broth-microdilution MIC, wild-type parent; assay type: cell-based; details: LB broth, 16 h, growth inhibited by >90%
[2] = test system: Staphylococcus simulans strain M22; assay: Effects on macromolecular synthesis; assay type: cell-based; details: PUM 100–200 μM
In short: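 Staphylococcus simulans M22 was grown in 0.5x Mueller Hinton II broth at 37°C with shaking to OD600 0.5, then diluted to OD600 0.1–0.2. [2-14C]-thymidine was added at 6 kBq/ml for 15 min, and the culture was split. One half received test compound (final 100–200 μM). Samples taken at 0, 10, 20 and 40 min were quenched in ice-cold 10% TCA/1 M NaCl and held 30–60 min on ice.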

[3] = test system: S. pyogenes strain L49 or S. pneumoniae strain L44; assay: Checkerboard interaction assays PUM + Rif; assay type: cell-based; details: FICI
E. coli RNAP [4] = molecular target: T1, E. coli RNAP (Escherichia coli, UniProt P0A8T7+P0A8V2); assay: Nucleotide addition in transcription elongation; assay type: biochemical; details: 500 μM PUM
In short: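 Run per an earlier published protocol. Reactions contained no inhibitor, the test compound, 2 μM rifampicin or 100 μM lipiarmycin as comparator.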

E. coli RNAP core enzyme = E. coli RNAP core enzyme (Escherichia coli, UniProt P0A8T7+P0A8V2); assay: Single-nucleotide-addition reactions; assay type: biochemical; details: 25 μM PUM; 2.5 μM NTPs
In short: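 Elongation complexes were assembled on nucleic-acid scaffolds, annealed 5 min at 95°C and step-cooled to 4°C in 5 mM Tris-HCl pH 7.7, 200 mM NaCl, 10 mM MgCl2. Steps at 37°C: 10 min preincubation, 5 min with compound (0 or 25 μM), 5 min with single NTP.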

human serum proteins = assay: Growth-curve assays in absence and presence of 30% human serum; assay type: in vitro ADME
[5] = test system: E. coli D21f2tolC with plasmid-encoded RNAP β/β′ derivatives; assay: E. coli plasmid-based resistance assay; assay type: cell-based; details: substitutions β565 Glu→Gly and β681 Met→Lys
In short: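 E. coli transformants were grown from single colonies in LB with 200 μg/ml ampicillin at 37°C with shaking to OD600 0.4–0.8. They were induced with 1 mM IPTG for 1 h. About 2×10^5 cells were added to wells holding a 2-fold dilution series of test compound in the same medium (final 0 or 25–4000 μg/ml) and incubated 16 h at 37°C with shaking.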

[6] = test system: S. pyogenes PUM-resistant mutants; assay: Resistance levels of spontaneous PUM-resistant mutants; assay type: cell-based; details: substitutions at β residues 565, 681, and 684, and β′ residue 786
[7] = molecular target: [565Glu→Asp]β-RNAP σ^70 holoenzyme (Escherichia coli, UniProt P0A8T7+P0A8V2, E565D); assay: Fluorescence-detected transcription assay, mutant RNAP; assay type: biochemical, E. coli
[8] = test system: S. pyogenes strain ATCC 12344; assay: Spontaneous resistance rate, Luria-Delbrück fluctuation assays; assay type: cell-based; details: compared with Rif
In short: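 Luria-Delbrück fluctuation assay. ~1×10^9 cfu S. pyogenes ATCC 12344 per plate were plated on Todd Hewitt agar (1.5% agar) containing 64 or 128 μg/ml test compound, or 1 or 2 μg/ml rifampicin. Colonies were counted after 24 h at 37°C, with at least six independent determinations each.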

[9] = molecular target: T2, E. coli RNAP σ^70 holoenzyme (Escherichia coli, UniProt P0A8T7+P0A8V2); assay: Nucleotide addition at elevated NTP concentrations; assay type: biochemical; details: 6 μM PUM; 10–500 μM varied NTP
[10] = molecular target: T2, E. coli RNAP σ^70 holoenzyme; assay: Nucleotide addition on standard and U-less cassette templates; assay type: biochemical; details: standard vs U-less cassette template; 0–20 μM PUM
E. coli RNAP [11] = molecular target: T1, E. coli RNAP; assay: Nucleotide addition in transcription initiation; assay type: biochemical; details: 500 μM PUM
In short: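 Run per an earlier published protocol, labelled with 5 μM [α32P]UTP (3 Bq/fmol). Reactions contained no inhibitor, the test compound, 2 μM rifampicin or 100 μM lipiarmycin.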

[12] = test system: E. coli GE-resistant mutants; assay: Cross-resistance of GE-resistant mutants to PUM; assay type: cell-based
[13] = test system: S. pyogenes and E. coli resistant mutants; assay: Cross-resistance between PUM and Lpm, Myx, Stl, CBR703, Sal; assay type: cell-based
[14] = test system: S. pyogenes Rif-resistant mutants; assay: Cross-resistance of Rif-resistant mutants to PUM; assay type: cell-based; details: Figs. 1B–C,E
In short: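 S. pyogenes mutants were selected on Todd Hewitt agar with rifampicin at 0.1–2 μg/ml (1–16x MIC) and sequenced. Thirteen mutants and the isogenic wild-type parent were grown in Todd Hewitt broth at 37°C in 7% CO2/6% O2/4% H2/83% N2 to OD600 0.4–0.8. They were tested by broth microdilution with a 2-fold test compound series (0 or 1.56–100 μg/ml) for 16 h at 37°C. MIC was taken at >90% growth inhibition.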

bacterial RNAP = bacterial RNAP (Escherichia coli, UniProt P0A8T7+P0A8V2); assay: RNAP-inhibitory activity in vitro; assay type: biochemical, E. coli; S. aureus; B. subtilis; details: read-out: IC50, inhibition of bacterial RNAP
[15] = molecular target: T2, E. coli RNAP σ^70 holoenzyme; assay: Multiple-nucleotide-addition reactions; assay type: biochemical; details: 10 μM NTPs
E. coli strain D21f2tolC [16] = assay: MIC on LB agar; assay type: cell-based; details: E. coli D21f2tolC plated on LB agar
S. pyogenes ATCC 12344 = assay: Broth-microdilution MIC, wild-type parent; assay type: cell-based; details: Todd Hewitt broth, 16 h, growth inhibited by >90%
S. pyogenes C203 = assay: Mouse Streptococcus pyogenes peritonitis model; assay type: in vivo
In short: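 Female ICR mice (23–25 g) were acclimatised for one week at 23±2°C and 55±10% humidity. They were infected intraperitoneally with 4×10^3 cfu S. pyogenes C203 in 0.5 ml saline containing 1% peptone. Groups of eight, randomised and unblinded, received 2.5-fold test compound dilutions in 5% dextrose by one of three regimens: i.v. at 10 min and 6 h (total 3.2–50 mg/kg); single i.v. at 10 min; or single s.c. at 10 min (each total 1.024–40 mg/kg).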

[17] = molecular target: T2, E. coli RNAP σ^70 holoenzyme; assay: Formation of RNAP-promoter open complex; assay type: biochemical; details: 500 μM PUM

## ONC(=Nc1ccccc1)c1cccc(C(F)(F)F)c1 [CBR703]
E. coli strain D21f2tolC [1]
  MICwild-type: 6.25 µg/mL

## NC(=O)CC[C@@H](C(=O)NC[C@H]1O[C@@H](c2c[nH]c(=O)[nH]c2=O)[C@H](O)[C@@H]1O)N(O)C(=O)CN=C(N)N [PUM, pseudouridimycin]
[2]
  effect on DNA synthesis ([14C]-thymidine incorporation): little or no inhibition of DNA synthesis
  effect on RNA synthesis ([3H]-uridine incorporation): rapid and strong inhibition of RNA synthesis
  effect on protein synthesis ([14C]-isoleucine incorporation): slower and weaker inhibition of protein synthesis
[3]
  antibacterial activity when co-administered with Rif: additive antibacterial activity
E. coli RNAP [4]
  effect on nucleotide addition in transcription elongation: Inhibition by PUM of nucleotide addition in transcription elongation
E. coli RNAP core enzyme
  nucleotide specificity of inhibition, single-nucleotide addition: inhibits incorporation of U, but not G, A, or C
Human serum proteins; 30% human serum, Fig. 1C rows 1–4
  antibacterial activity in absence versus presence of human serum: Identical results
Human serum proteins; human serum proteins, inferred from 30% human serum assays
  unbound fraction: ~ 100%
[5]
  resistance (MIC/MICwild-type): ≥ 4 x
[6]
  PUM-resistance (MIC/MICwild-type): ≥ 4 x
[7]
  inhibition of purified RNAP containing β565 Glu→Asp: PUM-resistant phenotype
[8]
  spontaneous resistance rates: an order-of-magnitude lower than those of Rif
[9]
  effect of high NTP concentrations on transcription inhibition: high concentrations of UTP–but not high concentrations of GTP, ATP, or CTP–overcome transcription inhibition by PUM
[10]
  template dependence of transcription inhibition: inhibits transcription only on templates that direct incorporation of U
E. coli RNAP [11]
  effect on nucleotide addition in transcription initiation: Inhibition by PUM of nucleotide addition in transcription initiation
[12]
  cross-resistance with GE: partial cross-resistance
[13]
  cross-resistance with Lpm, Myx, Stl, CBR703, and Sal: does not exhibit cross-resistance
E. coli strain D21f2tolC [1]
  MICwild-type: 400 µg/mL
[14]
  cross-resistance with Rif: no cross-resistance
Bacterial RNAP
  IC50: 100 nM
[15]
  nucleotide specificity of inhibition, multiple-nucleotide addition: inhibits incorporation of U, but not G, A, or C
E. coli strain D21f2tolC [16]
  MIC under these conditions: ~800 µg/mL (≈ 1640 µM)
S. pyogenes ATCC 12344
  MICwild-type: 6.25 µg/mL
S. pyogenes C203
  ED50 (dose yielding 50% survival at 7 days): 9 mg/kg
[17]
  effect on formation of catalytically-competent RNAP-promoter open complex, RPo: Absence of inhibition

## CO[C@H]1/C=C/O[C@@]2(C)Oc3c(C)c(O)c4c(O)c(c(/C=N/N5CCN(C)CC5)c(O)c4c3C2=O)NC(=O)/C(C)=C\C=C\[C@H](C)[C@H](O)[C@@H](C)[C@@H](O)[C@@H](C)[C@H](OC(C)=O)[C@@H]1C [Rif, rifampin]
E. coli strain D21f2tolC [1]
  MICwild-type: 0.20 µg/mL
S. pyogenes ATCC 12344
  MICwild-type: 0.098 µg/mL

## CCCC/C(C)=C/C=C(\C)C(=O)c1c(O)cc([C@H](C)CC/C=C/NC(=O)OC)oc1=O [myxopyronin B]
E. coli strain D21f2tolC [1]
  MICwild-type: 0.20 µg/mL
S. pyogenes ATCC 12344
  MICwild-type: 6.25 µg/mL

## CC[C@@H](C)[C@@H]1NC(=O)[C@H](NC(=O)[C@@H](C)[C@@H](O)C(C)C)[C@H](C)OC(=O)[C@H]2COC(=O)CNC(=O)/C=C/[C@@]3(CO3)[C@H](C)Oc3ccc(cc3)[C@H](NC1=O)C(=O)N(C)[C@H](Cc1ccccc1)C(=O)N[C@@H]([C@H](C)O)C(=O)N2 [salinamide A] (X1-[dT][aIle][X2][dNMeF][aThr][dS]; ester 1-C; linker 3-6 via G)
E. coli strain D21f2tolC [1]
  MICwild-type: 0.049 µg/mL

## CNC(=O)[C@@H](C)[C@H]1C(=O)/C(=C(O)/C=C/C(C)=C/[C@@H](C)[C@H]2O[C@@]3(C)O[C@H](C=C[C@@]34CO4)[C@@H]2C)C(=O)N1[C@@H]1CC[C@H](O)[C@H](C)O1 [streptolydigin]
E. coli strain D21f2tolC [1]
  MICwild-type: 3.13 µg/mL
S. pyogenes ATCC 12344
  MICwild-type: 3.13 µg/mL

## GE23077
E. coli strain D21f2tolC [1]
  MICwild-type: 500 µg/mL

## lipiarmycin A3
E. coli strain D21f2tolC [1]
  MICwild-type: 1.56 µg/mL
S. pyogenes ATCC 12344
  MICwild-type: 6.25 µg/mL
